Results on eight molecules are retold here after ChEMBL document CHEMBL3392997, “Interconversion of Functional Activity by Minor Structural Alterations in Nonpeptide AT2 Receptor Ligands” (ACS Med Chem Lett, 2015).

Test [1] deals with T1, Type-2 angiotensin II receptor (Homo sapiens) (UniProt P50052).
T1 sequence (whole entry): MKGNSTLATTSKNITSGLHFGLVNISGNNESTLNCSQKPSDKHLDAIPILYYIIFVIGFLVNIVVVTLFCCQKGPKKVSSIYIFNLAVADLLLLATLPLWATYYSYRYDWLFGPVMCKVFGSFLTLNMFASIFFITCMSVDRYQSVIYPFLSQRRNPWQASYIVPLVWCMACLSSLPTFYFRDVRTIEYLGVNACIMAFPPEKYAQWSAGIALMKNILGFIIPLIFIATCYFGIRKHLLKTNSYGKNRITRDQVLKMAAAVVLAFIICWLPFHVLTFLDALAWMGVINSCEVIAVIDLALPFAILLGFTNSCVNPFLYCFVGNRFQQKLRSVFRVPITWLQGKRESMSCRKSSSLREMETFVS
As to the kind of experiment: Agonist activity at AT2 receptor (unknown origin) expressed in NG108-15 cells assessed as induction of neurite outgrowth at 10 nM after 3 days by phase contrast microscopy. Type of test: cell-based. In outline:
(§1)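 Undifferentiated NG108-15 cells were plated at 3.6×10^4 cells per 35 mm dish and cultured 3 days with agent alone, or with 10 μM PD 123,319 or 100 nM Ang II. Phase-contrast micrographs were taken. A cell with at least one neurite longer than its cell body scored positive, expressed as percent of total cells counted (at least 400). Two-way ANOVA.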

The target of test [2] is T1, Type-2 angiotensin II receptor (Homo sapiens). Nature of the test: Agonist activity at AT2 receptor (unknown origin) expressed in NG108-15 cells assessed as induction of neurite outgrowth at 10 nM after 3 days in presence of 10 uM AT2 receptor antagonist PD 123,319 by phase contrast microscopy. Format: cell-based. The gist of the method:
as §1

Test [3] has the same target. Particulars: NG108-15, 10 uM.
Test [4] shares this target. Nature of the test: Agonist activity at AT2 receptor (unknown origin) expressed in NG108-15 cells assessed as induction of neurite outgrowth at 100 nM after 3 days by phase contrast microscopy. Type of test: cell-based. The gist of the method:
as §1

Test [5] has the same target. Nature of the test: Antagonist activity against AT2 receptor (unknown origin) expressed in NG108-15 cells assessed as reduction in angiotension-2-induced neurite outgrowth at 10 nM after 3 days by phase contrast microscopy. Type of test: cell-based. In outline: as §1
Test [6] concerns the target T2, Type-1 angiotensin II receptor A (Rattus norvegicus, UniProt P25095).
T2 sequence (P25095 whole entry): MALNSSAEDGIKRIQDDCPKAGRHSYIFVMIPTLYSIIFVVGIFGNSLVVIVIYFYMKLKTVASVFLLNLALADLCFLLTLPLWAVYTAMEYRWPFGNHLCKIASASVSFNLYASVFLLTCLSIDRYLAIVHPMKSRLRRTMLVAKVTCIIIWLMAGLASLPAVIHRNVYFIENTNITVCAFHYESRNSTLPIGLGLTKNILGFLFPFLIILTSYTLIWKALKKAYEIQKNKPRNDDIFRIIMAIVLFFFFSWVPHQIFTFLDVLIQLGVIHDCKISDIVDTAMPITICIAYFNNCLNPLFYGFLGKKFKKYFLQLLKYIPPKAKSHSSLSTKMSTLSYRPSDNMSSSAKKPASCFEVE
Nature of the test: Displacement of [125I]-Ang II from AT1 receptor in rat liver membranes after 2 hrs by gamma-counting method. Format: cell membranes, Membrane. Background: In a radioligand displacement assay an active substance lowers the binding of a labelled ligand.

Test [7] concerns the target T3, Type-1 angiotensin II receptor (Homo sapiens, UniProt P30556).
T3 sequence (P30556 whole entry): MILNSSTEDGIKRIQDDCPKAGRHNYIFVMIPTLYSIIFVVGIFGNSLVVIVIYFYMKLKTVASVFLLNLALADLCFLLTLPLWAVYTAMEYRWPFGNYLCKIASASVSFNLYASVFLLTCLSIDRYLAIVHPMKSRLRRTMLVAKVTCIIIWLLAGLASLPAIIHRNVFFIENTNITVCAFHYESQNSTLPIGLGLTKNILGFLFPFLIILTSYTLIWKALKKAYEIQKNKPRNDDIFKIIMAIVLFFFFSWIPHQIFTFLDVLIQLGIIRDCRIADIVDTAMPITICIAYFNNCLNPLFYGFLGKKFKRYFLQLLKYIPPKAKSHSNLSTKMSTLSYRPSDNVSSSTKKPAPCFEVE
Nature of the test: Displacement of [125I]-[Sar1,Leu8]angiotensin II from human AT1 receptor expressed in african green monkey COS7 cells. Type of test: cell-based, COS-7.

Test [8] can be described thus: Binding affinity to AT2 receptor (unknown origin).

Usually Ki stands for a measure of affinity in units of concentration, obtained from inhibition or displacement. As usually defined, the IC50 is the concentration needed to halve the response being measured.

Calls of active or inactive are those of the source. No cut-off for these calls is given here.

Consider `CCCCOC(=O)NS(=O)(=O)c1cc(CC(C)C)ccc1-c1ccc(Cn2ccnc2)cc1`, for which the outcome in test [1] was Active. For the same molecule, the result in test [2] was inactive.

As for `Cc1cc(Cn2cnc3c2C[C@@H](C(=O)O)N(C(=O)C(c2ccccc2)c2ccccc2)C3)ccc1N(C)C`, the inhibition result in test [3] was “Active”.

With `CCCCOC(=O)NS(=O)(=O)c1ccc(CC(C)C)cc1-c1cccc(Cn2ccnc2)c1`, the outcome in test [1] and in test [4] was inactive. Moreover, the inhibition result in test [5] is “Active”.

Molecule `CCCCOC(=O)NS(=O)(=O)c1sc(CC(C)C)cc1-c1ccc(Cn2ccnc2)cc1` [BULOXIBUTID] gave a Ki in test [6] of more than 10000 nM.

`CCCCOC(=O)NS(=O)(=O)c1ccc(CC(C)C)cc1-c1ccc(Cn2ccnc2)cc1`: the outcome in test [1] was Active. In test [2], the result was inactive.

As to `CCCCOC(=O)NS(=O)(=O)c1cc(CC(C)C)ccc1-c1cccc(Cn2ccnc2)c1`, the result in test [1] was Active. Also, in test [2], the outcome was inactive.

For `CCCCOC(=O)NS(=O)(=O)c1ccc(CC(C)C)cc1-c1ccc(Cn2c(CC)nc3c(C)cc(C)nc32)cc1`, the IC50 in test [7] stood at 2.1 nM; in test [8], 0.7 nM.

`CCCCOC(=O)NS(=O)(=O)c1ccc(CCC)cc1-c1ccc(Cn2c(CC)nc3c(C)cc(C)nc32)cc1` showed a 50% inhibitory concentration (IC50) in test [8] of 4.2 nM.
